In assay [1] the test system is A549. In words: Induction of apoptosis in human A549 cells assessed as late apoptosis at 1 uM measured after 12 hrs by Annexin V-FITC/ Propidium iodide stain based flow cytometry assay relative to control. It is filed as functional. The gist of the method: (§1)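 Cells double-stained with FITC-annexin V and propidium iodide, then flow cytometry gave the percentages of early and late apoptotic cells.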
Background: Flow cytometry measures light scatter and fluorescence of single cells or particles in a stream.

Assay [2] has as its system A549. As to the kind of experiment: Induction of apoptosis in human A549 cells assessed as early apoptosis at 1 uM measured after 12 hrs by Annexin V-FITC/ Propidium iodide stain based flow cytometry assay relative to control. It counts as functional. An outline of the steps:
as §1

Assay [3] relates to A549. In words: cells. The settings on record: Homo sapiens, A549, 72 h.
In assay [4] the test system is MKN-45. In words: Cytotoxicity against human MKN-45 cells assessed as inhibition of cell proliferation measured after 72 hrs by MTT assay. The settings on record: MKN-45, 72 h. It counts as functional, cell-based.
Assay [5] deals with MDA-MB-231. In words: Cytotoxicity against human MDA-MB-231 cells assessed as inhibition of cell proliferation measured after 72 hrs by MTT assay. It is filed as functional, cell-based. The settings on record: MDA-MB-231, 72 h. A general note: Tetrazolium assays rely on reduction of a dye to a coloured formazan, in cell work by metabolically active cells.
Assay [6] deals with HT-29. In words: cells. The settings on record: Homo sapiens, HT-29, 72 h.

Consider `COc1cc2c(Oc3ccc(NC(=O)C4(C(=O)Nc5ccc(F)cc5)CC4)cc3F)ccnc2cc1OCCCN1CCOCC1` [FORETINIB], for which the results for the Activity in assay [1] and in assay [2] were 22.9% and 11.25%, respectively.

By IC50 is commonly meant the concentration at which inhibition is half-maximal. For the compound `CCCCC/C(=N\S(=O)(=O)Cc1ccccc1)Nc1ccc(Oc2ccnc3cc(OC)c(OC)cc23)c(F)c1`, the IC50 in assay [3] is 7.55 µM; in assay [4], 9.28 µM; in assay [5] it was 12.8 µM; in assay [6], 8.26 µM.

For the compound `COc1cc2nccc(Oc3ccc(N/C(C)=N/S(=O)(=O)Cc4ccccc4)cc3F)c2cc1OC`, the IC50 in assay [3] came out at 5.16 µM; in assay [4], 5.99 µM; in assay [5] it was 9.29 µM; in assay [6], 5.85 µM.

Turning to `COCC/C(=N\S(=O)(=O)Cc1ccc(F)cc1)Nc1ccc(Oc2ccnc3cc(OC)c(OC)cc23)c(F)c1`, the IC50 in assay [3] turned out to be 1.42 µM; in assay [4] it was 2.15 µM; in assay [5], 4.24 µM; in assay [6], 1.68 µM.

In the case of `CCCCC/C(=N\S(=O)(=O)Cc1ccc(F)cc1)Nc1ccc(Oc2ncnc3ccsc23)c(F)c1`, the IC50 turned out to be 10.3 µM in assay [3], 12.5 µM in assay [4], 16.8 µM in assay [5] and 11.2 µM in assay [6].

`COCC/C(=N\S(=O)(=O)Cc1ccc(Cl)c(Cl)c1)Nc1ccc(Oc2ccnc3cc(OC)c(OC)cc23)c(F)c1`: the IC50 stood at 0.71 µM in assay [3], 1.16 µM in assay [4], 3.32 µM in assay [5] and 0.88 µM in assay [6].

As for `COCC/C(=N\S(=O)(=O)Cc1ccc(Cl)c(Cl)c1)Nc1ccc(Oc2ccnc3cc(OCCCN4CCCCC4)c(OC)cc23)c(F)c1`, the IC50 in assay [3] was found to be 0.67 µM; in assay [4], 0.88 µM; in assay [5], 0.93 µM; in assay [6] it was 0.78 µM.

On to `COCC/C(=N\S(=O)(=O)Cc1ccc(Br)cc1)Nc1ccc(Oc2ccnc3cc(OC)c(OC)cc23)c(F)c1`, for which the IC50 came out at 7.14 µM in assay [3], 11.3 µM in assay [4], 12.1 µM in assay [5] and 8.03 µM in assay [6].

As to `COc1cc2nccc(Oc3ccc(N/C(C)=N/S(=O)(=O)Cc4ccc(F)cc4)cc3F)c2cc1OC`, the half-maximal inhibitory concentration (IC50) is 3.76 µM in assay [3], 4.55 µM in assay [4], 7.65 µM in assay [5] and 4.12 µM in assay [6].

For `COCC/C(=N\S(=O)(=O)Cc1cccc(F)c1)Nc1ccc(Oc2ccnc3cc(OC)c(OC)cc23)c(F)c1`, the IC50 in assay [3] stood at 2.14 µM; in assay [4], 3.52 µM; in assay [5], 5.34 µM; in assay [6], 2.47 µM.

These data come from ChEMBL document CHEMBL4765349, “Design, synthesis and biological evaluation of novel N-sulfonylamidine-based derivatives as c-Met inhibitors via Cu-catalyzed three-component reaction” (Eur J Med Chem, 2020).
